The values below come from ChEMBL document CHEMBL1132297, “Novel cryptophycin antitumor agents: synthesis and cytotoxicity of fragment "B" analogues” (J Med Chem, 1999).

Structures are written as SMILES.

This test concerns CCRF-CEM. Put plainly: In vitro cytotoxicity against human leukemia CCRF-CEM tumor cell lines. The format is functional, cell-based. A digest of the protocol:
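Log-phase cells seeded at 4.8×10^4 cells per well in RPMI-1640 with 10% dialyzed FBS and 25 mM HEPES. Compounds were dissolved in DMSO at 0.2 mg/mL, serially diluted 1:3 in DMSO, and added to duplicate wells; DMSO final 0.5%, with DMSO-only control wells. Exposure 72 h at 37 °C, 5% CO2. Suspension cells counted by Coulter counter; IC50 from dose–response curves.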
The compound `CC(C)C[C@@H]1OC(=O)C(C)(C)CNC(=O)[C@@H]([C@H](C)O)NC(=O)/C=C/C[C@@H]([C@H](C)[C@H]2O[C@@H]2c2ccccc2)OC1=O` had an IC50 of 1060 nM.

With `CC(C)C[C@@H]1OC(=O)C(C)(C)CNC(=O)[C@@H](Cc2ccc(N)c(Cl)c2)NC(=O)/C=C/C[C@@H]([C@H](C)/C=C/c2ccccc2)OC1=O`, the IC50 was determined as 500 nM. In the case of `CC(C)C[C@@H]1OC(=O)C(C)(C)CNC(=O)[C@@H](Cc2ccc(NC(=O)OCC3c4ccccc4-c4ccccc43)cc2)NC(=O)/C=C/C[C@@H]([C@H](C)/C=C/c2ccccc2)OC1=O` it was greater than 1200 nM. For `CC(C)C[C@@H]1OC(=O)C(C)(C)CNC(=O)[C@@H](Cc2ccc(O)c(O)c2)NC(=O)/C=C/C[C@@H]([C@H](C)/C=C/c2ccccc2)OC1=O` the value was 1300 nM; for `CC(C)C[C@@H]1OC(=O)C(C)(C)CNC(=O)[C@@H](CCc2ccccc2)NC(=O)/C=C/C[C@@H]([C@H](C)/C=C/c2ccccc2)OC1=O`, 1660 nM; for `COc1ccc(C[C@H]2NC(=O)/C=C/C[C@@H]([C@H](C)C3O[C@@H]3c3ccccc3)OC(=O)[C@H](CC(C)C)OC(=O)C(C)(C)CNC2=O)cc1Cl` (stereo not given in full), 0.022 nM. For `CC(C)C[C@@H]1OC(=O)C(C)(C)CNC(=O)[C@@H](Cc2ccc(O)c(Cl)c2)NC(=O)/C=C/C[C@@H]([C@H](C)/C=C/c2ccccc2)OC1=O` the value was 269 nM; for `CC(C)C[C@@H]1OC(=O)C(C)(C)CNC(=O)[C@@H](Cc2ccccc2)NC(=O)/C=C/C[C@@H]([C@H](C)[C@H]2O[C@@H]2c2ccccc2)OC1=O`, 0.183 nM. As to `CC(C)C[C@@H]1OC(=O)C(C)(C)CNC(=O)[C@@H](Cc2cccc3ccccc23)NC(=O)/C=C/C[C@@H]([C@H](C)[C@@H]2O[C@H]2c2ccccc2)OC1=O`, the IC50 is 327 nM. For `CC(C)C[C@@H]1OC(=O)C(C)(C)CNC(=O)[C@@H](CC2CCCCC2)NC(=O)/C=C/C[C@@H]([C@H](C)/C=C/c2ccccc2)OC1=O` the value was greater than 1680 nM; for `CC(C)C[C@@H]1OC(=O)C(C)(C)CNC(=O)[C@@H](Cc2cccnc2)NC(=O)/C=C/C[C@@H]([C@H](C)/C=C/c2ccccc2)OC1=O`, 997 nM; for `CC(C)C[C@@H]1OC(=O)C(C)(C)CNC(=O)[C@@H](CCc2ccccc2)NC(=O)/C=C/C[C@@H]([C@H](C)[C@@H]2O[C@H]2c2ccccc2)OC1=O`, greater than 1620 nM. For `CC(C)C[C@@H]1OC(=O)C(C)(C)CNC(=O)[C@@H](Cc2ccc3ccccc3c2)NC(=O)/C=C/C[C@@H]([C@H](C)/C=C/c2ccccc2)OC1=O` the value was greater than 1570 nM; for `CC(C)C[C@@H]1OC(=O)C(C)(C)CNC(=O)[C@@H](Cc2ccc3ccccc3c2)NC(=O)/C=C/C[C@@H]([C@H](C)[C@@H]2O[C@H]2c2ccccc2)OC1=O`, 866 nM; for `CC(C)C[C@@H]1OC(=O)C(C)(C)CNC(=O)[C@@H](c2ccc(O)cc2)NC(=O)/C=C/C[C@@H]([C@H](C)/C=C/c2ccccc2)OC1=O`, greater than 1690 nM. As for `CC(C)C[C@@H]1OC(=O)C(C)(C)CNC(=O)[C@H]2CCCN2C(=O)/C=C/C[C@@H]([C@H](C)[C@H]2O[C@@H]2c2ccccc2)OC1=O`, half-maximal inhibition (IC50) was put at 1350 nM.

For the compound `CC(C)C[C@@H]1OC(=O)C(C)(C)CNC(=O)[C@@H](Cc2ccc(N)cc2)NC(=O)/C=C/C[C@@H]([C@H](C)[C@H]2O[C@@H]2c2ccccc2)OC1=O`, the IC50 was 10.1 nM. For `CC(C)C[C@@H]1OC(=O)C(C)(C)CNC(=O)[C@@H](Cc2ccc(NC(=O)OCC3c4ccccc4-c4ccccc43)cc2)NC(=O)/C=C/C[C@@H]([C@H](C)C2OC2c2ccccc2)OC1=O` (stereo not given in full) the value was 115 nM; for `CC(C)C[C@@H]1OC(=O)C(C)(C)CNC(=O)[C@@H](CC2CCCCC2)NC(=O)/C=C/C[C@@H]([C@H](C)[C@H]2O[C@@H]2c2ccccc2)OC1=O`, 8.8 nM; for `CC(C)C[C@@H]1OC(=O)C(C)(C)CNC(=O)[C@@H](c2ccc(O)cc2)NC(=O)/C=C/C[C@@H]([C@H](C)[C@H]2O[C@@H]2c2ccccc2)OC1=O`, 274 nM. In the case of `CC(C)C[C@@H]1OC(=O)C(C)(C)CNC(=O)[C@@H](Cc2ccc(N(C)C)c(Cl)c2)NC(=O)/C=C/C[C@@H]([C@H](C)[C@H]2O[C@@H]2c2ccccc2)OC1=O` it was 0.054 nM; in that of `CC(C)C[C@@H]1OC(=O)C(C)(C)CNC(=O)[C@@H](Cc2ccc(NC(=O)OCC3c4ccccc4-c4ccccc43)c(Cl)c2)NC(=O)/C=C/C[C@@H]([C@H](C)C2OC2c2ccccc2)OC1=O` (stereo not given in full), 15.3 nM. For `CC(C)C[C@@H]1OC(=O)C(C)(C)CNC(=O)[C@@H](Cc2ccc(O)c(Cl)c2)NC(=O)/C=C/C[C@@H]([C@H](C)[C@H]2O[C@@H]2c2ccccc2)OC1=O` the value was 0.52 nM; for `CC(C)C[C@@H]1OC(=O)C(C)(C)CNC(=O)[C@@H](C(C)C)NC(=O)/C=C/C[C@@H]([C@H](C)/C=C/c2ccccc2)OC1=O`, greater than 1850 nM; for `CC(C)C[C@@H]1OC(=O)C(C)(C)CNC(=O)[C@@H](Cc2ccc(I)cc2)NC(=O)/C=C/C[C@@H]([C@H](C)/C=C/c2ccccc2)OC1=O`, 607 nM.

`CC(C)C[C@@H]1OC(=O)C(C)(C)CNC(=O)[C@@H](Cc2ccc3ccccc3c2)NC(=O)/C=C/C[C@@H]([C@H](C)[C@H]2O[C@@H]2c2ccccc2)OC1=O` showed a half-inhibitory concentration (IC50) of 48 nM.

Compound `CC(C)C[C@@H]1OC(=O)C(C)(C)CNC(=O)[C@H]2CCCN2C(=O)/C=C/C[C@@H]([C@H](C)/C=C/c2ccccc2)OC1=O` gave an IC50 greater than 1860 nM.

The compound `CC(C)C[C@@H]1OC(=O)C(C)(C)CNC(=O)CNC(=O)/C=C/C[C@@H]([C@H](C)[C@H]2O[C@@H]2c2ccccc2)OC1=O` displayed an IC50 greater than 1940 nM. `CC(C)C[C@@H]1OC(=O)C(C)(C)CNC(=O)[C@@H](Cc2cccc3ccccc23)NC(=O)/C=C/C[C@@H]([C@H](C)[C@H]2O[C@@H]2c2ccccc2)OC1=O` registered a half-inhibitory concentration (IC50) of 35 nM. In the case of `COc1ccc(C[C@H]2NC(=O)/C=C/C[C@@H]([C@H](C)/C=C/c3ccccc3)OC(=O)[C@H](CC(C)C)OC(=O)C(C)(C)CNC2=O)cc1Cl` it was 13.8 nM; in that of `CC(C)C[C@@H]1OC(=O)C(C)(C)CNC(=O)[C@@H](Cc2cccc3ccccc23)NC(=O)/C=C/C[C@@H]([C@H](C)/C=C/c2ccccc2)OC1=O`, greater than 1570 nM. In turn, `CC(C)C[C@@H]1OC(=O)C(C)(C)CNC(=O)[C@@H](COCc2ccccc2)NC(=O)/C=C/C[C@@H]([C@H](C)/C=C/c2ccccc2)OC1=O` gave an IC50 of 856 nM. In the case of `CC(C)C[C@@H]1OC(=O)C(C)(C)CNC(=O)[C@@H](Cc2ccc(O)c(Cl)c2)NC(=O)/C=C/C[C@@H]([C@H](C)[C@@H]2O[C@H]2c2ccccc2)OC1=O` it was 31 nM; in that of `CC(C)C[C@@H]1OC(=O)C(C)(C)CNC(=O)[C@@H](Cc2ccc(O)cc2)NC(=O)/C=C/C[C@@H]([C@H](C)/C=C/c2ccccc2)OC1=O`, 734 nM; in that of `CC(C)C[C@@H]1OC(=O)C(C)(C)CNC(=O)[C@@H](Cc2ccc(O)cc2)NC(=O)/C=C/C[C@@H]([C@H](C)[C@H]2O[C@@H]2c2ccccc2)OC1=O`, 4.11 nM. `CC(C)C[C@@H]1OC(=O)C(C)(C)CNC(=O)[C@@H](Cc2ccccc2)NC(=O)/C=C/C[C@@H]([C@H](C)/C=C/c2ccccc2)OC1=O` showed an IC50 of 412 nM. In the case of `CC(C)C[C@@H]1OC(=O)C(C)(C)CNC(=O)[C@@H](COCc2ccccc2)NC(=O)/C=C/C[C@@H]([C@H](C)[C@@H]2O[C@H]2c2ccccc2)OC1=O` it was 975 nM.

`CC(C)C[C@@H]1OC(=O)C(C)(C)CNC(=O)CNC(=O)/C=C/C[C@@H]([C@H](C)/C=C/c2ccccc2)OC1=O` gave an IC50 greater than 2000 nM.

`CC(C)C[C@@H]1OC(=O)C(C)(C)CNC(=O)[C@@H](CCc2ccccc2)NC(=O)/C=C/C[C@@H]([C@H](C)[C@H]2O[C@@H]2c2ccccc2)OC1=O`: the IC50 is 598 nM. In the case of `CC(C)C[C@@H]1OC(=O)C(C)(C)CNC(=O)[C@@H]([C@H](C)O)NC(=O)/C=C/C[C@@H]([C@H](C)/C=C/c2ccccc2)OC1=O` it was greater than 1840 nM; in that of `CC(C)C[C@@H]1OC(=O)C(C)(C)CNC(=O)[C@@H](Cc2ccc(N)c(Cl)c2)NC(=O)/C=C/C[C@@H]([C@H](C)[C@H]2O[C@@H]2c2ccccc2)OC1=O`, 0.58 nM.

In the case of `CC(C)C[C@@H]1OC(=O)C(C)(C)CNC(=O)[C@@H](Cc2ccc(NC(=O)OCC3c4ccccc4-c4ccccc43)c(Cl)c2)NC(=O)/C=C/C[C@@H]([C@H](C)/C=C/c2ccccc2)OC1=O`, the IC50 was greater than 1250 nM.

Turning to `CC(C)C[C@@H]1OC(=O)C(C)(C)CNC(=O)[C@@H](COCc2ccccc2)NC(=O)/C=C/C[C@@H]([C@H](C)[C@H]2O[C@@H]2c2ccccc2)OC1=O`, the IC50 amounted to 249 nM. This counts as sub-micromolar. For `CC(C)C[C@@H]1OC(=O)C(C)(C)CNC(=O)[C@@H](Cc2ccc(N)cc2)NC(=O)/C=C/C[C@@H]([C@H](C)/C=C/c2ccccc2)OC1=O` the value was 1540 nM; for `CC(C)C[C@@H]1OC(=O)C(C)(C)CNC(=O)[C@@H](C(C)C)NC(=O)/C=C/C[C@@H]([C@H](C)[C@H]2O[C@@H]2c2ccccc2)OC1=O`, greater than 1800 nM.

Usually IC50 stands for the concentration that inhibits the measured activity by half. A high value points to a need for much substance.
